Activity calls are given as the source filed them. The rule behind the calls is not given here.
What was measured:
[1] = biological target: T1, 5-hydroxytryptamine receptor 1A (Homo sapiens, UniProt P08908); experiment: Displacement of [3H]8-OH-DPAT from recombinant human 5-HT1A receptor expressed in HEK293 cell membranes after 60 mins by scintillation counting method
T1 sequence (P08908 whole entry): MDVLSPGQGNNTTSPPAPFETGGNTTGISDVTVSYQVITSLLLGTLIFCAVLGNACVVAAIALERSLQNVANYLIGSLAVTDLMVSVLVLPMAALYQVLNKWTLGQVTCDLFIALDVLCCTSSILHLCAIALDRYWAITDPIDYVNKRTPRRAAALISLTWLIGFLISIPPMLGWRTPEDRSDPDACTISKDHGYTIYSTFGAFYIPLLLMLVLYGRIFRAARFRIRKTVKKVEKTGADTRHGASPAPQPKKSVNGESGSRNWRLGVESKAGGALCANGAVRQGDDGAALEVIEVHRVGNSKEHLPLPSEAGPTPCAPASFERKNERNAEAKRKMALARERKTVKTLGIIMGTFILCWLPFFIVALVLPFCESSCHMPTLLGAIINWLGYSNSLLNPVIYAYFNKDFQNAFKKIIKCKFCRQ

[2] = tested on: Rattus norvegicus; experiment: Antipsychotic activity in Sprague-Dawley rat assessed as inhibition of conditioned avoidance behavior at 1.0 to 2.0 mg/kg, ip administered as single dose measured after 1 hr; type: functional, organism-based
In short: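 Male SD rats (150–180 g, 6 per group) trained in automated shuttle-boxes; only rats exceeding 80% avoidance were used. Single i.p. dose of 1.0 or 2.0 mg/kg given 1 h before a 20-trial session. Read-out is percentage of avoidance (mean ± SEM, n = 6), compared with the vehicle group.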

[3] = biological target: T2, 5-hydroxytryptamine receptor 2A (Homo sapiens, UniProt P28223); experiment: Displacement of [3H]ketanserin from recombinant human 5-HT2A receptor expressed in HEK293 cell membranes after 60 mins by scintillation counting method
T2 sequence (P28223 whole entry): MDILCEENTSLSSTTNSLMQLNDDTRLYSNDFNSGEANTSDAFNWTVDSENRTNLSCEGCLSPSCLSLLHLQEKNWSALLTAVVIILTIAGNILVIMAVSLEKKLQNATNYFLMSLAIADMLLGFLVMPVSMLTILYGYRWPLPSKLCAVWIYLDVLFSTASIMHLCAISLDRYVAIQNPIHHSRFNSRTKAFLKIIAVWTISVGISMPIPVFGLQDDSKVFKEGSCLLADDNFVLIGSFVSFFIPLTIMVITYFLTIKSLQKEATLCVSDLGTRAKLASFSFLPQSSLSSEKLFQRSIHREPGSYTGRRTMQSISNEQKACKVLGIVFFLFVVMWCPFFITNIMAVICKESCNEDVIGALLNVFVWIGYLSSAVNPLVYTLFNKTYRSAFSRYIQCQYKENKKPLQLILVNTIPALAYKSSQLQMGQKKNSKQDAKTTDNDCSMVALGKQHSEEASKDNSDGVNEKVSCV

[4] = biological target: D(3) dopamine receptor (Homo sapiens, UniProt P35462); experiment: Displacement of [3H]methyl-spiperone from recombinant human D3 receptor expressed in CHO cell membranes after 60 mins by scintillation counting method
Chain of D(3) dopamine receptor (P35462 whole entry): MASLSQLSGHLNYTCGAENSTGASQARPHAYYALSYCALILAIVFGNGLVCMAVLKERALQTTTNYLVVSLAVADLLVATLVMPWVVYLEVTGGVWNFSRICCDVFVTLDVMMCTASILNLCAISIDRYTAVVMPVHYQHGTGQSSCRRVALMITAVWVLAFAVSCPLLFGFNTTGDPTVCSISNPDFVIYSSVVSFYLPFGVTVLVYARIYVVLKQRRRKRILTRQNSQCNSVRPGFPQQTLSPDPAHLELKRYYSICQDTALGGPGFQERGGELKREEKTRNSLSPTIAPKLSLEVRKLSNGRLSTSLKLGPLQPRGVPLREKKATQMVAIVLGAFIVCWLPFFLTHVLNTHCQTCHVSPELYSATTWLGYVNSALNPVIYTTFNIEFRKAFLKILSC

[5] = biological target: D(2) dopamine receptor (Homo sapiens, UniProt P14416); experiment: Displacement of [3H]spiperone from recombinant human D2L receptor expressed in CHO cell membranes after 60 mins by scintillation counting method
Chain of D(2) dopamine receptor (P14416 whole entry): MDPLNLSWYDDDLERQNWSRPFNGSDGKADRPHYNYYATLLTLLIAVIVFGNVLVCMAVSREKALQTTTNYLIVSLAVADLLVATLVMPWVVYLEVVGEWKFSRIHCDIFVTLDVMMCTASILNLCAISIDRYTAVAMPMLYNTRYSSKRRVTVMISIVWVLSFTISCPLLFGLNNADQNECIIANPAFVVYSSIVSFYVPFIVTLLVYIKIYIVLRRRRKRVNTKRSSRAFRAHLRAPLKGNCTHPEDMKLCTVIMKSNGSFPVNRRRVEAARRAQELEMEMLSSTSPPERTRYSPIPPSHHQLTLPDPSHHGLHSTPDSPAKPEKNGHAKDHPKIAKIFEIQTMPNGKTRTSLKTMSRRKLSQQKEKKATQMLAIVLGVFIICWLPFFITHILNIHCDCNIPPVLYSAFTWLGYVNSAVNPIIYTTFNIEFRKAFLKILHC

[6] = Stability of compound; type: physicochemical
[7] = tested on: CHO; experiment: Selectivity ratio of Ki for displacement of [3H]spiperone from recombinant human D2L receptor expressed in CHO cell membranes to Ki for displacement of [3H]methyl-spiperone from recombinant human D3 receptor expressed in CHO cell membranes
In short: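 D2L binding: CHO membranes (16 µg protein) with 0.3 nM [3H]methyl-spiperone in 50 mM Tris-HCl pH 7.4, 120 mM NaCl, 10 mM MgCl2, 1 mM EDTA, with butaclamol for nonspecific binding. D3 binding: membranes (8 µg) with 0.3 nM [3H]methyl-spiperone in the same Tris buffer with 5 mM KCl, 5 mM MgCl2, 5 mM EDTA, with (+)butaclamol for nonspecific binding. Both run 60 min at 22 °C, then GF/B filtration. Ki by Cheng–Prusoff; ratio is D2 Ki/D3 Ki.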

[8] = tested on: Rattus norvegicus; experiment: Toxicity in Sprague-Dawley rat assessed as cataleptogenic effect by measuring time spent in cataleptic position at 1 to 10 mg/kg, po measured after 0.5 to 2 hrs; type: organism-based; settings: in vivo
In short: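 Male SD rats (180–250 g, n = 7) dosed orally at 1.0, 3.0 or 10.0 mg/kg. Forepaws placed on a bar 0.9 cm in diameter, 11 cm high, at 30, 60 and 120 min after dosing. Time held is expressed as a percentage of the 60 s maximum (mean ± SEM).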

[9] = biological target: T3, Muscarinic acetylcholine receptor M1 (Homo sapiens, UniProt P11229); experiment: Displacement of [3H]pirenzepine from recombinant human M1 receptor expressed in CHO cell membranes at 1 uM after 60 mins by scintillation counting method relative to control; settings: CHO cell membranes expressing recombinant human M1 receptor, probe [3H]pirenzepine
T3 sequence (P11229 whole entry): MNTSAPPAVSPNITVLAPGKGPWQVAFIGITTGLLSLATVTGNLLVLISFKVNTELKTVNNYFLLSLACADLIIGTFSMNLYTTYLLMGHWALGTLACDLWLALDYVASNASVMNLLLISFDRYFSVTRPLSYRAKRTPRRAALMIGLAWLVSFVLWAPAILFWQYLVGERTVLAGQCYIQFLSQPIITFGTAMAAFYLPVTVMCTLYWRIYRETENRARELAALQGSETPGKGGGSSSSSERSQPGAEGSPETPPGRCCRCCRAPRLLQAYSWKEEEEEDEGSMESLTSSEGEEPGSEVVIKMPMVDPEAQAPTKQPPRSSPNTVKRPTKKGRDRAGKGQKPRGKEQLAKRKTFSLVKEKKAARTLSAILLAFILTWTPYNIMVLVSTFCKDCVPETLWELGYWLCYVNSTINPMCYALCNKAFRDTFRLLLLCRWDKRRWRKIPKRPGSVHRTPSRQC
In short: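 Nonspecific binding defined with […]. Filtered on PEI-soaked GF/B and scintillation counted. Expressed as percent inhibition of control specific binding at a single test concentration.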

[10] = tested on: Rattus norvegicus; experiment: Cognitive enhancement effect in Sprague-Dawley rat assessed as reversal of PCP-impaired performance by measuring increase in time spent exploring novel object in comparison to familiar object at 0.1 mg/kg, po administered 60 mins prior to test by novel object recognition assay
[11] = tested on: Rattus norvegicus; experiment: Reversal of PCP-induced hyperlocomotion activity in ip dosed Sprague-Dawley rat pretreated for 10 mins followed by PCP challenge measured after […]; type: functional, organism-based
[12] = biological target: T4, 5-hydroxytryptamine receptor 1A (Homo sapiens) (UniProt P08908); settings: CHO-K1, 10 uM
T4 sequence (whole entry): T1 sequence (P08908 whole entry)

[13] = biological target: T2, 5-hydroxytryptamine receptor 2A; settings: CHO-K1, 10 uM

| Compound | Ki [1] [nM] | Ki [3] [nM] | Ki [4] [nM] | Ki [5] [nM] | Ratio Ki [7] | other results |
| --- | --- | --- | --- | --- | --- | --- |
| O=S(=O)(N[C@H]1CC[C@H](CCN2CCN(c3nsc4ccccc34)CC2)CC1)c1cccs1 | 1.1 | – | – | – | – | inhibition [2]: Active |
| CCOC(=O)N[C@H]1CC[C@H](CCN2CCN(c3nsc4ccccc34)CC2)CC1 | 0.2 | 0.53 | 0.058 | 0.71 | 12.2 | Stability [6]: Unstable |
| CN(C)C(=O)N[C@H]1CC[C@H](CCN2CCN(c3cccc(Cl)c3Cl)CC2)CC1 [CARIPRAZINE] | – | – | – | – | – | Activity [8]: Non-Toxic; inhibition at 1 h, 1 µM [9]: < 20%; Activity [10]: Active; inhibition [2]: Active; Activity [11]: Dose-dependent effect |
| CSc1ccc2c(c1)C(N1CCN(C)CC1)Cc1ccccc1S2 (configuration not stated) | – | – | – | – | – | inhibition [12]: 108%; inhibition [13]: 100% |
| O=C(NCc1ccccc1)N[C@H]1CC[C@H](CCN2CCN(c3nsc4ccccc34)CC2)CC1 | 5.3 | 0.91 | 0.18 | 1.4 | 7.78 | – |
| CC(=O)N[C@H]1CC[C@H](CCN2CCN(c3nsc4ccccc34)CC2)CC1 | 0.69 | 5.8 | 0.16 | 25 | 156 | – |
| Cc1nc2n(c(=O)c1CCN1CCC(c3noc4cc(F)ccc34)CC1)CCCC2 [RISPERIDONE] | – | – | – | – | – | Activity [8]: Non-Toxic |
| O=C(N[C@H]1CC[C@H](CCN2CCN(c3nsc4ccccc34)CC2)CC1)c1cccs1 | 1.1 | 0.15 | 0.056 | 0.19 | 3.4 | – |
| O=C(Nc1cccnc1)N[C@H]1CC[C@H](CCN2CCN(c3nsc4ccccc34)CC2)CC1 | 12 | 0.14 | 0.055 | 0.51 | 9.27 | – |
| CCCS(=O)(=O)N[C@H]1CC[C@H](CCN2CCN(c3nsc4ccccc34)CC2)CC1 | 1.1 | 0.34 | 0.22 | 1.9 | 8.64 | – |
| O=C(N[C@H]1CC[C@H](CCN2CCN(c3nsc4ccccc34)CC2)CC1)C1CC1 | 0.92 | 0.35 | 0.21 | 0.85 | 4.05 | – |
| O=C(N[C@H]1CC[C@H](CCN2CCN(c3nsc4ccccc34)CC2)CC1)C(F)(F)F | 1.1 | 0.63 | 0.27 | 1.7 | 6.3 | – |
| O=C(N[C@H]1CC[C@H](CCN2CCN(c3nsc4ccccc34)CC2)CC1)N1CCOCC1 | 15 | 3.2 | 1.6 | 2.2 | 1.38 | – |
| O=C(N[C@H]1CC[C@@H](CCN2CCN(c3nsc4ccccc34)CC2)CC1)c1ccco1 | 2.2 | 0.19 | 2.3 | 6.3 | 2.74 | – |
| O=C(NC[C@H]1CC[C@H](CN2CCN(c3nsc4ccccc34)CC2)CC1)c1ccco1 | 5.3 | 16 | 1 | 8.9 | 8.9 | – |
| CN(C)C(=O)N[C@H]1CC[C@H](CCN2CCN(c3nsc4ccccc34)CC2)CC1 | 1.2 | 0.6 | 0.4 | 0.53 | 1.33 | – |
| O=C(Nc1ccccc1)N[C@H]1CC[C@H](CCN2CCN(c3nsc4ccccc34)CC2)CC1 | 1.4 | 0.21 | 0.043 | 0.63 | 14.7 | inhibition [2]: Active |

From ChEMBL document CHEMBL3872208, “Synthesis and pharmacological characterization of novel N-(trans-4-(2-(4-(benzo[d]isothiazol-3-yl)piperazin-1-yl)ethyl)cyclohexyl)amides as potential multireceptor atypical antipsychotics” (Eur J Med Chem, 2016)
